Shown are actives, neighbours in structure and some others; about 3.1% of the full set was active somewhere.
KCNQ1 inh – human KCNQ1 channel inhibition | 310,000 tested, 1.3% active | CHO-K1 KCNQ1, FluxOR thallium flux fluorescence; hits give high values | P51787 | B-score at 10 µM;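 active = compounds whose thallium flux B-score, printed positive for inhibition, exceeds three library SD while starting fluorescence stays within three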;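 also: channel opened by potassium depolarization with thallium stimulus after 20 min compound exposure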
hERG rescue – hERG (human) protection from proarrhythmic block. Q12809. CHO-hERG, FluxOR thallium flux, dofetilide IC70 present. activation (rescue from dofetilide block), less the hit threshold, % at 10 µM. 310,000 tested, 0.51% active. AID 1511;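 active = activation above the mean of controls blocked by dofetilide plus 5 SD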;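 also: thallium influx through hERG after potassium depolarization seen as dye fluorescence rise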
KCNK9 block – inhibitors of human KCNK9 two-pore domain potassium channel; HEK293 KCNK9, FluxOR thallium flux fluorescence; hits give low values; 310,000 tested, 1.2% active; B-score at 10 µM;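 active = ratio B-score over 3 SD below the library mean, with starting fluorescence within 5 SD of its mean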;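 also: negative B-score means less thallium flux so channel inhibition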
KCNK3 block – human KCNK3 channel inhibition, primary screen; B-score at 10 µM; 340,000 tested, 0.84% active; AID 602410; O14649; CHO-KCNK3 thallium flux, FluxOR fluorescence; hits give low values;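 active = B-score under library mean minus 4 SD, starting fluorescence ratio at most library mean plus 5 SD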;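 also: more negative B-score means stronger inhibition of thallium flux through KCNK3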
KCNQ1 act – potentiators or activators of human KCNQ1 potassium channel | P51787 | CHO-K1 KCNQ1, thallium flux FluxOR fluorescence; hits give high values | B-score at 10 µM | 310,000 tested, 0.35% active | AID 2648;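 active = fluorescence ratio B-score, a plate-corrected score, at least three library SD, with initial intensity B-score within 5 SD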
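Schedule – 37 °C overnight plating, 90-min dark dye load, 20-min compound pretreatment · System – stable KCNQ1 CHO-K1 line · Probe or stimulus – thallium- and potassium-containing depolarizing buffer · Measured by – kinetic FluxOR fluorescence, 10 s baseline plus 110 s post-stimulus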
KCNQ1 block val – reconfirmed blocker of the human KCNQ1 potassium channel. shares compounds with KCNQ1 inh. KCNQ1 cell line, FluxOR thallium flux fluorescence. inhibition, % at 10 µM. 1,600 tested, 93% active;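 active = primary screen active, with duplicate mean exceeding buffer control mean plus 3 SD of buffer wells, cut at about 28% in these data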
CHO Tl flux – KCNQ1 inhibitor counter-screen hit in parental CHO cells; parental CHO-K1, FluxOR thallium flux fluorescence ratio; hits give low values; zero means no signal rise above baseline; AID 588366; 1,600 tested, 21% active; shares compounds with KCNQ1 inh; fluorescence ratio (Tl flux) at 10 µM;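 active = mean of duplicate thallium-flux fluorescence ratios in parental host cells more than 5 SD below the buffer control mean, cut at about 0.38 in these data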;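 also: ratio is peak minus minimum fluorescence divided by baseline fluorescence; actives read low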
KCNQ1 APC inh – blocks human KCNQ1 current in automated patch clamp. shares compounds with KCNQ1 inh. KCNQ1-CHO cells. calls only at 10 µM. 490 tested, 20% active;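 active = KCNQ1 current drop exceeding 3 SD of negative control wells, seen in both duplicate runs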;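 also: steady state current during a 2 s step from -80 to +40 mV; negative values mean current inhibition and positive values mean potentiation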
KCNQ2 inh – selectivity of KCNQ1 inhibitors: inhibition of rat KCNQ2 channel; shares compounds with KCNQ1 inh; KCNQ2 cells, FluxOR thallium flux fluorescence; inhibition, % at 10 µM; 1,600 tested, 71% active; AID 651746;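 active = mean percent inhibition of the KCNQ2 thallium signal more than 5 SD above the buffer-only control wells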;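 also: KCNQ2 expressed in CHO cells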
KCNQ1-KCNE1 inh – selectivity of KCNQ1 inhibitors: inhibition of human KCNQ1/KCNE1 channel; shares compounds with KCNQ1 inh; KCNQ1/KCNE1 cells, FluxOR thallium flux fluorescence; inhibition, % at 10 µM; 1,600 tested, 77% active; AID 652147;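 active = mean percent inhibition of duplicate wells above the buffer-only control mean plus 3 SD of those controls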
Large screens that a line does not name were inactive (follow-up assays come after a bar, where shown).

CC(C)CN1C(=O)c2ccc(C(=O)Nc3c[nH]c(=O)[nH]c3=O)cc2C1=O	none
CCOc1ncccc1C(=O)OCC(=O)NC(=O)NC(C)C	KCNQ1 inh 8 | KCNQ1 block val inactive | CHO Tl flux inactive | KCNQ2 inh inactive | KCNQ1-KCNE1 inh inactive
COc1ccc(N2CCCC2)c(NC(=O)COc2ccccc2Cl)c1	none
Cc1cc(N2CCCC2=O)cc(C)c1S(=O)(=O)NCCOc1ccc(C(C)(C)C)cc1	KCNQ1 inh 10 | KCNQ1 block val 138 | CHO Tl flux inactive | KCNQ1 APC inh inactive | KCNQ2 inh 112% | KCNQ1-KCNE1 inh 141%
Cc1noc(C)c1CSCC(=O)Nc1cc(Cl)ccc1N1CCCCC1	KCNQ1 inh 8 | KCNQ1 block val 125 | CHO Tl flux 0.38 | KCNQ2 inh 121% | KCNQ1-KCNE1 inh 174%
Cc1cc(OCC(=O)Nc2ccncc2)cc(C)c1Br	KCNQ1 inh 8 | KCNQ1 block val 131 | CHO Tl flux inactive | KCNQ1 APC inh inactive | KCNQ2 inh 96% | KCNQ1-KCNE1 inh inactive
CC(NC(=O)Nc1ccc(Cl)cc1)c1ccccc1 (configuration not stated)	none
CC1CCCN(CCOCCOc2ccc(Br)cc2Cl)C1 (configuration not stated)	none
O=C1N(Cc2cccnc2)C[C@@H]2C[C@@H](c3cccc(Oc4ccccc4)c3)N3CCC[C@@]123	none
COc1ccc(S(=O)(=O)Nc2ncccn2)cc1	none
O=C(Nc1nc2ccc(F)cc2s1)C1CCN(S(=O)(=O)c2cc([N+](=O)[O-])ccc2Cl)CC1	KCNQ1 inh 15 | KCNQ1 block val 158 | CHO Tl flux 0.37 | KCNQ2 inh 118% | KCNQ1-KCNE1 inh 198%
S=C(NCc1ccc(Cl)cc1Cl)NC1CCCCC1	KCNQ1 inh 7 | KCNQ1 block val 152 | CHO Tl flux inactive | KCNQ1 APC inh active | KCNQ2 inh 65% | KCNQ1-KCNE1 inh inactive
CCc1nnc2c(NCCc3ccccc3)nc3ccccc3n12	none
O=C(CN1CCCC1)Nc1ccccc1Sc1ccc(Cl)cc1	none
Cc1ccc(C(=O)NC(=S)Nc2ccc(CN3CCCCC3)cc2)c(C)c1	KCNQ1 inh 6 | KCNQ1 block val 58 | CHO Tl flux inactive | KCNQ2 inh 67% | KCNQ1-KCNE1 inh 63%
Cc1ccc(-c2cc3ccccc3nc2N2CCCC2)cc1	KCNQ1 inh 12 | KCNQ1 block val 118 | CHO Tl flux inactive | KCNQ1 APC inh inactive | KCNQ2 inh 87% | KCNQ1-KCNE1 inh 194%
Cc1onc(-c2ccccc2)c1CNC(=O)Nc1cccc(Cl)c1	KCNQ1 inh 7 | KCNQ1 block val 76 | CHO Tl flux inactive | KCNQ2 inh 74% | KCNQ1-KCNE1 inh 79%
O=C(CCSc1ccccc1)N1CCN(c2ccccc2)CC1	KCNQ1 inh 7 | KCNQ1 block val 26 | CHO Tl flux inactive | KCNQ2 inh inactive | KCNQ1-KCNE1 inh 64%
COC(=O)c1cccc(C(=O)N2CCCC(CCC(=O)N(C)CCc3ccccn3)C2)c1 (configuration not stated)	none
Fc1ccc(NC(=S)Nc2cccnc2)cc1Cl	KCNQ1 inh 8 | KCNQ1 block val 66 | CHO Tl flux inactive | KCNQ2 inh inactive | KCNQ1-KCNE1 inh 34%
O=C(O)Cc1sc(Nc2cccc3ccccc23)nc1-c1ccc(Cl)cc1	none
O=c1[nH]c(-c2ccccc2)nn1-c1ccc(Br)cc1Br	none
